Compounds with a hit are over-represented: about 2% of the library has one in this group of screens.
M5 PAM – human M5 muscarinic receptor positive allosteric modulators, primary screen, CHO-K1 cells, Fluo-8 calcium fluorescence | CHO-K1 hM5, ACh EC20 PAM; 0% = ACh EC20, 100% = ACh EC100 | activation, % at 3 µM | 360,000 tested, 0.3% active | AID 624038, 2012;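 active = activation above the run cutoff, the mean activation of all test compounds plus 3 SD, cut at about 18% in these data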
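Assay system: CHO-K1 hM5 cells / Incubation: Fluo-8 loading 80 min at 37 °C plus 30 min room temperature / Technique: Fluo-8 calcium dye fluorescence, kinetic read / Repeats: single replicate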
M5 antag – human M5 muscarinic receptor antagonists, primary screen, CHO cells, Fluo-8 calcium fluorescence | Muscarinic acetylcholine receptor M5 (Homo sapiens), P08912 | inhibition, % at 3 µM | AID 624040, 2012 | 360,000 tested, 0.59% active | CHO-hM5 cells, ACh EC80;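 active = inhibition above a per-plate cutoff, the mean of that plate's test compounds plus 3 SD, cut at about 27% in these data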;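 also: 0% = acetylcholine EC80 with DMSO and 100% = DMSO without agonist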
CHRM5 agonist – human M5 muscarinic receptor agonists, primary screen, CHO-K1 cells, Fluo-8 calcium fluorescence; CHO-K1 hM5 cells; 0% DMSO wells, 100% maximal acetylcholine response; activation, % at 3 µM; Muscarinic acetylcholine receptor M5 (Homo sapiens), P08912; 360,000 tested, 0.19% active;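 active = activation above the run's mean over test compounds plus 3 SD, cut at about 23% in these data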;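 also: signal is peak over basal fluorescence ratio across the kinetic read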
CHRM1 PAM – human M1 muscarinic receptor positive allosteric modulators, primary screen, CHO-K1 cells, Fluo-8 calcium fluorescence, 1536-well | CHO-K1 hM1, ACh EC20; 0% = ACh EC20, 100% = maximal ACh | activation, % at 3 µM | 360,000 tested, 0.088% active; in the data active = activation above about 19%, passing the limit was not always enough
Target sequence (P11229 whole entry, looked up): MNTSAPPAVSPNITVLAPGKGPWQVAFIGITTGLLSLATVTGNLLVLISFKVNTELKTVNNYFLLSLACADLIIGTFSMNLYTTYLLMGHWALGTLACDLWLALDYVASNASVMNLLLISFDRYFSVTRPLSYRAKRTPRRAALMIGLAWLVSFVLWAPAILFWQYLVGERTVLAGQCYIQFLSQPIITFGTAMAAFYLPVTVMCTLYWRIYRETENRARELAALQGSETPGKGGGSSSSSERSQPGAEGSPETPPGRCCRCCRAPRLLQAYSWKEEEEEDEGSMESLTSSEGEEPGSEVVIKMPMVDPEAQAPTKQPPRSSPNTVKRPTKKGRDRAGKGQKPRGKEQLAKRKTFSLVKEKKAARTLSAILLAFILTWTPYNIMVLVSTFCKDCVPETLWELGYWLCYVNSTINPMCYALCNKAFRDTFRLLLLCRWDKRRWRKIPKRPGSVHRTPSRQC
M1 antag – human M1 muscarinic receptor antagonists, primary screen, CHO-K1 cells, Fluo-8 calcium fluorescence, 1536-well. Muscarinic acetylcholine receptor M1 (Homo sapiens), P11229. CHO-K1 hM1, ACh EC80 antagonist. inhibition, % at 3 µM. 360,000 tested, 1.3% active;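 active = percent inhibition above its own plate's cutoff, namely the mean of that plate's compound wells plus 3 SD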;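 also: peak over basal fluorescence ratio during 140 s after agonist addition; 0% = ACh EC80 plus DMSO and 100% = DMSO alone without agonist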
M1 ag – human M1 muscarinic receptor agonists, primary screen, Fluo-8 calcium fluorescence, CHO-K1 cells, HTS; Muscarinic acetylcholine receptor M1 (Homo sapiens), P11229; CHO-K1 hM1, agonist mode; 0% DMSO, 100% acetylcholine EC100; activation, % at 3 µM; 360,000 tested, 0.33% active;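 active = activation above the run's mean compound activation plus 3 SD, cut at about 16% in these data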;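 also: peak over basal fluorescence ratio within a 140 s kinetic read after compound addition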
* hit, by the source's call; x = not tested or not shown.

SMILES | M5 PAM | M5 antag | CHRM5 agonist | CHRM1 PAM | M1 antag | M1 ag
Cc1c(Cl)cccc1NC(=S)N1CCN(Cc2ccccc2)CC1 | -1.9 | 7.2 | -2.8 | 6.5 | -7.2 | 18.6*
N=c1c2c(ncn1CCN1CCOCC1)Oc1cc(O)ccc1C2c1ccccc1 (centres undefined) | -19.0 | 13.2 | 4.5 | -9.6 | 29.6* | 0.9
COc1ccc(S(=O)(=O)N2CCOCC2)cc1NC(=O)c1ccc(S(=O)(=O)N2CCCCC2)cc1 | 1.6 | 7.2 | -2.4 | 5.5 | -10.5 | -7.8
CCOC(=O)C1CCCN(C(=O)c2cc(-c3ccncc3)nc3ccccc23)C1 (centres undefined) | -5.3 | 3.1 | 3.9 | 6.0 | -9.7 | 1.1
Nc1[nH]c(C(=O)c2ccccc2)c(-c2ccc(Cl)cc2)c1C(=O)NCc1ccccc1 | -5.5 | 6.7 | 2.5 | x | x | x
CCC/C=C/c1ccc(CN2C(C(C)C)C(=O)N(Cc3cn(CCC4OCCO4)nn3)CCS2(=O)=O)cc1 (centres undefined) | 0.2 | -14.1 | -1.2 | 3.1 | -3.6 | -2.5
Cc1ccc(Cn2nc(C)c(NC(=O)CCCn3nc(C)c([N+](=O)[O-])c3C)c2C)cc1 | -2.1 | -7.3 | -3.9 | 3.7 | -0.2 | -3.6
COCCN1Cc2cccc(C(=O)Nc3ccc(S(=O)(=O)N4CCCCC4)cc3)c2C1=O | 24.8* | -1.5 | 1.5 | 6.2 | -6.7 | -4.4
COC(=O)c1ccc2[nH]c(C)cc(=O)c2c1 | 1.3 | -1.6 | -3.3 | -23.3 | 68.8* | -5.5
O=C1CC(=C(c2ccccc2)c2ccccc2)C(=O)N1CCN1CCN(c2cccc(Cl)c2)CC1 | -1.0 | -1.9 | -1.3 | -1.0 | 6.6 | -4.5
COC(=O)C(NC(=O)c1ccccc1Cl)(Nc1ncc(S(=O)(=O)c2ccc([N+](=O)[O-])cc2)s1)C(F)(F)F (centres undefined) | -9.7 | 6.9 | 32.8* | 1.6 | 9.9 | 21.9*
Oc1ccccc1C1OCC2(CO1)COC(c1ccccc1O)OC2 (centres undefined) | -3.9 | -11.0 | 0.2 | 6.0 | 0.8 | -3.4
CC1(C(=O)Nc2cccc3ncccc23)CCN1C(=O)Cc1ccc(-c2ccccc2)cc1 (centres undefined) | -12.2 | 13.0 | 3.5 | -14.4 | 19.5 | -1.9
Oc1ccc2ccccc2c1C=Nc1ccccc1Br | 1.7 | -4.4 | 4.9 | 12.8 | -24.7 | -1.5
Cc1ccc(/C=C2\CCC3=C2OC(N)=C(C#N)C3c2ccc(C)cc2)cc1 (centres undefined) | -27.5 | 33.0* | 4.4 | -11.9 | 49.8* | 26.7*
COc1cc(C(=O)NC(=S)NNC(=O)c2ccc3c(c2)OCO3)cc(OC)c1OC | 6.6 | 4.7 | 6.8 | -1.8 | -4.3 | 16.9*
CC1Cc2ccccc2N1S(=O)(=O)c1cccc(C(=O)NNC(=O)c2ccccc2F)c1 (centres undefined) | -5.3 | 0.9 | 0.1 | 0.2 | 2.4 | -4.6
CCN1/C(=C\c2ccc3cc(C)ccc3[n+]2CC)Sc2cc(C)c(C)cc21 | -22.6 | 42.0* | 8.6 | -12.3 | 52.4* | 12.9
Cc1onc(-c2c(Cl)cccc2Cl)c1C(=O)N1CCCc2ccccc21 | -1.4 | 8.6 | -3.5 | 1.9 | -6.5 | -7.9
O=C(C1CCC(CNc2nc(=S)[nH]c3ccccc23)CC1)N1CCN(c2ccc(F)cc2)CC1 (centres undefined) | 8.5 | 3.1 | -7.2 | -12.6 | 32.6* | -7.4
CCN(Cc1ccccc1)S(=O)(=O)c1ccc(C(=O)N(CCCN(C)C)c2nc3cc4c(cc3s2)OCCO4)cc1 | -0.5 | 8.0 | 0.8 | -15.6 | 21.2* | -4.3
Cc1cccc(C)c1NC(=O)C1c2ccccc2OCC(=O)N1CCc1ccccc1 (centres undefined) | 16.8 | -9.3 | 1.1 | x | x | x
COc1ccc(CNC(=O)C2CC(c3ccccc3[N+](=O)[O-])=NO2)cc1 (centres undefined) | 0.9 | 7.9 | -3.2 | 11.7 | -5.7 | -1.0
COc1cccc(CN2CCNC(=O)C2CC(=O)N(C)C2CCOCC2)c1OC (centres undefined) | -7.5 | 28.0* | -5.7 | -0.2 | 3.7 | -3.1
O=C(NC1CC2CCCC(C1)N2Cc1ccccc1)c1cccc(F)c1 (centres undefined) | -7.5 | 3.0 | -21.3 | -24.9 | 49.5* | -9.0
SMILES | M5 PAM | M5 antag | CHRM5 agonist | CHRM1 PAM | M1 antag | M1 ag
CCCCCCN1C[C@H](n2cc(-c3ccc(F)cc3)nn2)[C@@H](O)C[C@@H]1c1ccc(C)cc1 | -4.9 | 5.7 | -0.3 | -10.1 | 19.5* | 3.0
Cc1ccc(NC2=NC(c3ccc(F)cc3)n3c(nc(C)cc3=O)N2)c(C)c1 (centres undefined) | 5.2 | -1.1 | -3.6 | -14.3 | 37.5* | -6.7
COc1ccc(NC(=O)c2[nH]ncc2[N+](=O)[O-])cc1 | 18.1* | -8.5 | 0.0 | 7.8 | -3.9 | -6.7
Cc1ccc(CC(=O)N2CCN(c3cccc(C(F)(F)F)c3)CC2)cc1 | -16.9 | 15.6 | 3.8 | -9.7 | 32.0* | 2.2
COC(=O)Cc1ccccc1NS(=O)(=O)c1ccc(C)cc1 | 0.2 | 11.1 | -1.4 | x | x | x
COC(=O)CCC(=O)OC1(C)C(=O)C=C2C=C(C3CC3)N(c3ccccc3)C=C2C1=O (centres undefined) | -13.7 | 8.9 | -3.2 | -17.6 | 28.4* | -4.8
OCCC1CN(Cc2ccncc2)CCN1C1CCCC1 (centres undefined) | -3.1 | 1.9 | -3.7 | -9.4 | 11.9 | -10.5
Cc1ccc(/C=N/NC(=O)c2nnn(-c3nonc3N)c2-c2ccccc2)o1 | -1.3 | 0.8 | 9.4 | 3.2 | -5.0 | 9.4
COCCNc1nc(Oc2cccc3ccccc23)c2sccc2n1 | -8.7 | 10.4 | -2.8 | 5.3 | -16.4 | -3.3
Cc1ccc(C2C(C#N)=C(N)Oc3cc(N)ccc32)cc1 (centres undefined) | -1.1 | 6.6 | 0.6 | 8.4 | -15.3 | -0.3
CC(=O)Nc1cccc(-c2ccnc3c2CC(C(=O)Nc2ccc(C(C)C)cc2)O3)c1 (centres undefined) | -1.6 | -2.8 | 1.1 | 2.2 | -10.7 | -0.7
O=C(NNC(=S)NC(=O)c1ccccc1Cl)c1cccc([N+](=O)[O-])c1 | -4.8 | 10.6 | 7.6 | -7.8 | 16.9 | 19.1*
CC(C)(C)OC(=O)N1CCCC(C(=O)Nc2ccc(C(=O)NC3CC3)cc2)C1 (centres undefined) | 2.3 | -8.5 | 0.7 | 9.7 | -11.1 | -0.7
Cc1cccc(C(=O)NNC(=S)NC(=O)c2ccccc2)c1 | -27.2 | 23.3 | 56.6* | -28.0 | 37.8 | 97.0*
O=S(=O)(c1ccccc1)N1CCN(c2nc(-c3cccnc3)nc3ccccc23)CC1 | -16.0 | 8.2 | 0.0 | -2.9 | 2.0 | -2.3
CCOC(=O)N1CCN(C(=O)C[C@@H]2C[C@@]3(C(=O)OC)CC(C)(C)CC=C3N(Cc3ccc4c(c3)OCO4)C2=O)CC1 | 1.5 | -2.2 | 4.3 | x | x | x

Source: PubChem BioAssay (The Scripps Research Institute Molecular Screening Center)
